Results on 38 molecules are retold here after ChEMBL document CHEMBL1122270, “N-(4-substituted-thiazolyl)oxamic acid derivatives, a new series of potent, orally active antiallergy agents” (1983).

Usually ED50 stands for the midpoint of the dose-response relation. Low readings indicate greater potency, high ones weaker potency.

What all share (type): functional
The test system of experiment [1] is Rattus norvegicus. Description: Antiallergic activity by rat passive cutaneous anaphylaxis (PCA) assay when administered per orally. Conditions: po. The method, boiled down:
(§1)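 Rats were passively sensitized intradermally with diluted reaginic anti-ovalbumin serum 24 h before challenge. Compound was suspended in 1% acacia and dosed by oral feeding needle at 1 mL/kg. After 20-30 min, rats were challenged with 0.02 mg ovalbumin in 0.5 mL 2% Evans Blue. Blued areas were measured 30 min after challenge. Six rats per dose; ED50 is 50% area reduction from control, with 95% confidence limits.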

The test system of experiment [2] is Rattus norvegicus. Description: Antiallergic activity by rat passive cutaneous anaphylaxis (PCA) assay when administered iv;value ranges between (0.07-1.70). An outline of the steps:
(§2)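 Male rats sensitized by id injection of diluted rat anti-ovalbumin reaginic serum (0.1 mL each side of shaved back). 24 h later, compound in saline was mixed with 5 mg ovalbumin in 0.5 mL 2% Evans Blue and given iv at 1 mL/kg. Blued-spot diameters were read 30 min later. Six rats per group; ED50 is 50% area reduction versus control, with 95% confidence limits.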

Experiment [3] relates to Rattus norvegicus. Kind of experiment: Antiallergic activity by rat passive cutaneous anaphylaxis (PCA) assay when administered per orally;value ranges between( 0.4-3.0.). The note with it: po. An outline of the steps: as §1
In experiment [4] the test system is Rattus norvegicus. Kind of experiment: Antiallergic activity by rat passive cutaneous anaphylaxis (PCA) assay when administered per orally;value ranges between (0.4-0.8.). The note with it: po. An outline of the steps:
as §1

Experiment [5] concerns Rattus norvegicus. Description: antiallergic activity by rat passive cutaneous anaphylaxis (PCA) assay when administered iv. The method, boiled down: as §2
Experiment [6] deals with Rattus norvegicus. Kind of experiment: Antiallergic activity by rat passive cutaneous anaphylaxis (PCA) assay when administered per orally;value ranges between (0.15-0.94.). Conditions: po. The method, boiled down:
as §1

For experiment [7], the system named is Rattus norvegicus. Description: Antiallergic activity by rat passive cutaneous anaphylaxis (PCA) assay when administered iv;value ranges between (0.07-0.4.). An outline of the steps:
as §2

The subject of experiment [8] is Rattus norvegicus. Description: Antiallergic activity by rat passive cutaneous anaphylaxis (PCA) assay when administered iv;value ranges between (0.2-1.1). The method, boiled down:
as §2

The subject of experiment [9] is Rattus norvegicus. Description: Antiallergic activity by rat passive cutaneous anaphylaxis (PCA) assay when administered per orally;value ranges between (1.0-4.8). Conditions: po. The method, boiled down: as §1
The subject of experiment [10] is Rattus norvegicus. Kind of experiment: Antiallergic activity by rat passive cutaneous anaphylaxis (PCA) assay when administered iv;value ranges between 0.23-2.24. An outline of the steps:
as §2

The test system of experiment [11] is Rattus norvegicus. Kind of experiment: Antiallergic activity by rat passive cutaneous anaphylaxis (PCA) assay when administered per orally;value ranges between (0.5-3.27). The note with it: po. The method, boiled down: as §1
In experiment [12] the test system is Rattus norvegicus. Description: Antiallergic activity by rat passive cutaneous anaphylaxis (PCA) assay when administered iv;value ranges between (0.56-2.74). The method, boiled down: as §2

Molecule `CCOC(=O)C(=O)Nc1nc(-c2ccc(-c3ccccc3)cc2O)cs1` returned an ED50 with Rattus norvegicus [1] of over 10 mg/kg. The molecule `CCOC(=O)C(=O)Nc1nc(-c2ccc(OC)cc2OC)cs1` displayed an ED50 in the experiment on Rattus norvegicus [1] of over 30 mg/kg. The same measure, in the same setting: with `CCOC(=O)C(=O)Nc1nc(-c2cc(OC)c(O)c(OC)c2)cs1` the figure was about 10 mg/kg. Consider `CN(C)c1cccc(-c2csc(NC(=O)C(=O)O)n2)c1.NCCO`, for which the 50% effective dose (ED50) with Rattus norvegicus [2] is 0.35 mg/kg; in the experiment with Rattus norvegicus [3], 1.7 mg/kg.

In the experiment with Rattus norvegicus [1], `NCCO.O=C(O)C(=O)Nc1nc(-c2ccncc2)cs1` registered a 50% effective dose (ED50) of over 3 mg/kg.

Turning to `CCOC(=O)C(=O)Nc1nc(-c2ccc(OC)c(OC)c2)cs1`, the ED50 with Rattus norvegicus [1] was about 3 mg/kg. In turn, `CC(=O)Nc1ccc(-c2csc(NC(=O)C(N)=O)n2)cc1` yielded a 50% effective dose (ED50) in the experiment on Rattus norvegicus [1] of over 10 mg/kg.

On to `CCOc1ccc(-c2csc(NC(=O)C(=O)O)n2)cc1.NCCO`, for which the ED50 in the experiment with Rattus norvegicus [4] stood at 0.54 mg/kg. In the experiment on Rattus norvegicus [1], `NCCO.O=C(O)C(=O)Nc1nc(-c2cccnc2)cs1` displayed an ED50 of over 10 mg/kg. The same measure, in the same setting: with `Cc1cc(-c2csc(NC(=O)C(=O)O)n2)ccc1O.NCCO` the figure was about 1 mg/kg. Consider `CCOC(=O)C(=O)Nc1nc(-c2ccc(OC)cc2O)cs1`, for which, in the experiment with Rattus norvegicus [1], the ED50 is about 1 mg/kg. Regarding `NCCO.O=C(O)C(=O)Nc1nc(-c2ccc(O)c(O)c2)cs1`, the 50% effective dose (ED50) in the experiment on Rattus norvegicus [5] came out at 0.08 mg/kg; with Rattus norvegicus [1], 0.1 mg/kg. In the case of `COc1cc(OC)cc(-c2csc(NC(=O)C(=O)O)n2)c1`, the ED50 with Rattus norvegicus [5] is about 0.1 mg/kg; with Rattus norvegicus [1] it was about 1 mg/kg.

Consider `CCOC(=O)C(=O)Nc1nc(-c2cc(OC)ccc2OC)cs1`, for which the ED50 with Rattus norvegicus [1] is over 10 mg/kg.

Molecule `CCOC(=O)C(=O)Nc1nc(-c2cc(OC)cc(OC)c2)cs1` returned an ED50 in the experiment with Rattus norvegicus [1] of about 10 mg/kg.

Molecule `CC(=O)N1c2ccccc2Sc2ccc(-c3csc(NC(=O)C(=O)O)n3)cc21.NCCO` returned a 50% effective dose (ED50) in the experiment on Rattus norvegicus [1] of about 10 mg/kg.

In the experiment with Rattus norvegicus [1], `CCCCOC(=O)C(=O)Nc1nc(-c2ccc(C(=O)OCC)cc2)cs1` came in with an ED50 of over 10 mg/kg. Turning to `CCOC(=O)C(=O)Nc1nc(-c2ccc(O)c(O)c2)cs1`, it took a dose of 1.4 mg/kg to reach the 50% effect level with Rattus norvegicus [1] (ED50).

`CCOC(=O)C(=O)Nc1nc(-c2ccc3c(c2)OCC(CN2CCCCC2)O3)cs1` (configuration not stated) had a 50% effective dose (ED50) in the experiment with Rattus norvegicus [1] of over 10 mg/kg. In the experiment on Rattus norvegicus [1], `CCOC(=O)C(=O)Nc1nc(-c2ccc3c(c2)OCCO3)cs1` returned an ED50 of over 10 mg/kg. In the case of `CCCC(=O)Nc1ccc(-c2csc(NC(=O)C(=O)OCC)n2)cc1`, the ED50 in the experiment on Rattus norvegicus [5] is under 0.3 mg/kg; in the experiment with Rattus norvegicus [1], over 10 mg/kg. For `CC(=O)Nc1ccc(-c2csc(NC(=O)C(=O)O)n2)cc1`, the ED50 came to 0.37 mg/kg in the experiment with Rattus norvegicus [6] and 0.16 mg/kg in the experiment on Rattus norvegicus [7]. In the case of `CCOC(=O)C(=O)Nc1nc(-c2ccc3oc(C)c(C)c(=O)c3c2)cs1`, in the experiment on Rattus norvegicus [1], the ED50 was over 3 mg/kg.

Take `COc1ccc(-c2csc(NC(=O)C(=O)O)n2)c(OC)c1`: the ED50 in the experiment with Rattus norvegicus [8] was 0.39 mg/kg; in the experiment with Rattus norvegicus [1] it was over 10 mg/kg.

In the experiment with Rattus norvegicus [1], `CCOC(=O)C(=O)Nc1nc(-c2ccc(C(=O)OCC)cc2)cs1` came in with an ED50 of over 10 mg/kg.

Molecule `NCCO.O=C(O)C(=O)Nc1nc(-c2ccc(Sc3ccccc3)cc2)cs1` registered an ED50 with Rattus norvegicus [1] of over 30 mg/kg. On the same count and under the same terms, with `CCOC(=O)C(=O)Nc1nc(-c2cccc(O)c2)cs1` the figure was over 10 mg/kg. Consider `CCOC(=O)C(=O)Nc1nc(-c2ccc(O)c(C)c2)cs1`, for which the 50% effect level in the experiment with Rattus norvegicus [9] (ED50) was put at a dose of 2.2 mg/kg. Take `CCOC(=O)C(=O)Nc1nc(-c2ccccc2C(=O)OC)cs1`: the median effective dose (ED50) with Rattus norvegicus [1] is over 10 mg/kg. As to `CC(=O)c1cc(-c2csc(NC(=O)C(=O)O)n2)ccc1O.NCCO.NCCO`, the results for the ED50 with Rattus norvegicus [10] and in the experiment on Rattus norvegicus [1] were 0.71 mg/kg and about 1 mg/kg, respectively. Turning to `NC(=O)C(=O)Nc1ccc(-c2csc(NC(=O)C(N)=O)n2)cc1`, the ED50 with Rattus norvegicus [1] was about 1 mg/kg. The molecule `CCOC(=O)C(=O)Nc1nc(-c2ccc(NC(=O)C(F)(F)F)cc2)cs1` yielded an ED50 in the experiment on Rattus norvegicus [1] of about 1 mg/kg.

For the molecule `CCOC(=O)C(=O)Nc1nc(-c2ccc(N(C)C)cc2)cs1`, the ED50 in the experiment on Rattus norvegicus [5] was about 0.3 mg/kg; in the experiment with Rattus norvegicus [1], about 1 mg/kg.

`COC(=O)C(=O)Nc1nc(-c2ccc(OC)c(OC)c2)cs1` had a 50% effective dose (ED50) in the experiment with Rattus norvegicus [11] of 1.2 mg/kg. For the molecule `Cc1cc(O)ccc1-c1csc(NC(=O)C(=O)O)n1.NCCO`, the values for the ED50 in the experiment with Rattus norvegicus [5] and with Rattus norvegicus [1] were 1 mg/kg and over 10 mg/kg, respectively. For `NCCO.O=C(O)C(=O)Nc1nc(-c2ccc(Oc3ccccc3)cc2)cs1`, the ED50 in the experiment on Rattus norvegicus [1] is over 10 mg/kg. In turn, `O=C([O-])c1cc(=O)c2c(OCC(O)COc3cccc4oc(C(=O)[O-])cc(=O)c34)cccc2o1.[Na+].[Na+]` [CROMOLYN SODIUM] returned a 50% effective dose (ED50) in the experiment on Rattus norvegicus [12] of 1.24 mg/kg. In the experiment with Rattus norvegicus [1], `CCOC(=O)C(=O)Nc1nc(-c2ccc(OC)cc2)cs1` [TIOXAMAST] showed an ED50 of about 10 mg/kg.
